As usually defined, the IC50 is the concentration that gives 50% inhibition.

Active and inactive are the calls of the source. The calls are words filed in the database; no cut-off is given here.

Experimental findings from ChEMBL document CHEMBL5316316, “Designing Synthetic, Sulfated Glycosaminoglycan Mimetics That Are Orally Bioavailable and Exhibiting In Vivo Anticancer Activity” (J Med Chem, 2023) are described below.

Data set [1] deals with HT-29. Kind of data set: Cytotoxicity against human HT-29 cells assessed as reduction in cell viability at 100 uM incubated for 60 to 72 hrs by MTT assay. The class given is toxicity, cell-based. Conditions: ht-29, 100 µM, time 60-72 hrs. In a few lines:
(§1)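 HT-29 monolayer cells were seeded at about 2.5 × 10^3 per well in DMEM:F12 with 10% FBS and incubated overnight at 37 °C, 5% CO2. Compound was added for 60–72 h. MTT (5 mg/mL in PBS) was added for 2–3 h, crystals were dissolved in DMSO and absorbance read at 590 nm. Results are percent of vehicle control, at least three replicates.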
(Formazan colour is commonly taken as a measure of viable cells.)

In data set [2] the test system is Mus musculus. Kind of data set: Antithrombotic activity in ICR mouse model of tail-bleeding assessed as increase in blood loss at 100 mg/kg, iv.
The test system of data set [3] is Plasma. Put plainly: Anticoagulant activity in human plasma assessed as prolongation of activated partial thromboplastin time by measuring concentration required to double APTT incubated for 4 mins by coagulometer analysis. The class given is functional, cell-free. In a few lines:
(§2)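 Pooled normal citrated human plasma (90 μL) mixed with 10 μL compound and 100 μL prewarmed ellagic acid APTT reagent, incubated 4 min at 37 °C, then recalcified with 100 μL prewarmed 25 mM CaCl2. Clot time read on a fibrometer (one-stage recalcification). Water blank gave the baseline. Concentration doubling APTT came from a quadratic trend-line fit.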

Data set [4] can be described thus: Cytotoxicity against human HT-29 cells assessed as inhibition of spheroid growth. Conditions: HT-29 cell spheroids.
Data set [5] relates to Plasma. Kind of data set: Anticoagulant activity in pooled human plasma assessed as prolongation of activated partial thromboplastin time incubated for 4 mins by coagulometer analysis. The class given is functional, cell-free. In a few lines: as §2
Data set [6] deals with HT-29. Kind of data set: Antitumor activity against human HT-29 cells xenografted in NCR nude mouse assessed as reduction in tumor growth at 100 mg/kg, ip administered 3 times a week for 3 weeks. The class given is functional, organism-based.
In data set [7] the test system is Plasma. Put plainly: Anticoagulant activity in pooled human plasma assessed as prolongation of activated partial thromboplastin time at 900 uM incubated for 4 mins by coagulometer analysis. The class given is functional. In a few lines:
as §2

For data set [8], the system named is HT-29. Put plainly: Anticancer activity against human HT-29 cells assessed as inhibition of CXCR4+ expression level. The class given is functional, cell-based.
The subject of data set [9] is HT-29. Kind of data set: Cytotoxicity against human HT-29 cells assessed as reduction in cell viability incubated for 60 to 72 hrs by MTT assay. The class given is toxicity, cell-based. Conditions: time 60-72 hrs. The method in brief: as §1
In data set [10] the test system is HT-29. Put plainly: Anticancer activity against human HT-29 cells assessed as inhibition of DCAMLK1 expression level. The class given is functional, cell-based.
Data set [11] has as its system HT-29. Put plainly: Anticancer activity against human HT-29 cells assessed as inhibition of CD133+ expression level. Format: functional, cell-based.
In data set [12] the test system is HT-29. Put plainly: Anticancer activity against human HT-29 cells assessed as inhibition of LGR5 expression level. Format: functional, cell-based.
The subject of data set [13] is HT-29. Kind of data set: Antitumor activity against human HT-29 cells xenografted in NCR nude mouse assessed as decrease in BMI-1 expression at 100 mg/kg, ip administered 3 times a week for 4.6 weeks by Western blot analysis. Format: functional, organism-based. In a few lines:
(§3)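 Mice were randomized to 100 mg/kg IP three times/week for 4.6 weeks (14 doses). Tumors (n = 2/group) were dissociated and analysed by Western blot for LGR5, DCAMLK1 and BMI-1, and by flow cytometry for CD133+/CXCR4+ cells.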
Background: In xenograft studies the graft and the host belong to different species.

For data set [14], the system named is HT-29. Kind of data set: Antitumor activity against human HT-29 cells xenografted in NCR nude mouse assessed as decrease in DCAMKL1 expression at 100 mg/kg, ip administered 3 times a week for 4.6 weeks by Western blot analysis. The class given is functional, organism-based. In a few lines: as §3
For data set [15], the system named is HT-29. Kind of data set: Cytotoxicity against human HT-29 cells assessed as reduction in cell viability at 400 uM incubated for 60 to 72 hrs by MTT assay. Conditions: ht-29, 400 µM, time 60-72 hrs. Format: toxicity, cell-based. In a few lines: as §1
Data set [16] has as its system HT-29. Kind of data set: Antitumor activity against human HT-29 cells xenografted in NCR nude mouse assessed as decrease in LGR5 expression at 100 mg/kg, ip administered 3 times a week for 4.6 weeks by Western blot analysis. The class given is functional, organism-based. In a few lines: as §3

Turning to `CC(C)CCC[C@@H](C)[C@H]1CC[C@H]2[C@@H]3CC=C4C[C@@H](OCCCCCCCCOc5cc(-c6oc7cc(OS(=O)(=O)[O-])cc(OCCCOc8cc(OS(=O)(=O)[O-])cc9oc(-c%10ccc(OS(=O)(=O)[O-])c(OS(=O)(=O)[O-])c%10)c(OS(=O)(=O)[O-])c(=O)c89)c7c(=O)c6OS(=O)(=O)[O-])ccc5OS(=O)(=O)[O-])CC[C@]4(C)[C@H]3CC[C@]12C.[Na+].[Na+].[Na+].[Na+].[Na+].[Na+].[Na+]`, the figures for the Activity entry in data set [1] and in [5] were “Toxic” and “Dose-Dependent Effect”, respectively. The outcome in data set [2] and in data set [3] was Active. Further, the IC50 in [4] is 0.8 µM.
As to `O=c1c(OS(=O)(=O)[O-])c(-c2ccc(OS(=O)(=O)[O-])c(OS(=O)(=O)[O-])c2)oc2cc(OS(=O)(=O)[O-])cc(OCCCOc3cc(OS(=O)(=O)[O-])cc4oc(-c5ccc(OS(=O)(=O)[O-])c(OS(=O)(=O)[O-])c5)c(OS(=O)(=O)[O-])c(=O)c34)c12.[Na+].[Na+].[Na+].[Na+].[Na+].[Na+].[Na+].[Na+]`, the result in data set [6], in [8], in [10], in data set [11] and in [12] was Active. Also, the APTT in data set [7] worked out at 68 s. For the same compound, the Activity result in data set [9] was “Non-Toxic”; in data set [5], “Dose-Dependent Effect”. Moreover, the IC50 in data set [4] amounted to 29.6 µM.
Turning to `O=c1c(OS(=O)(=O)[O-])c(-c2ccc(OS(=O)(=O)[O-])cc2OS(=O)(=O)[O-])oc2cc(OS(=O)(=O)[O-])cc(OCC3CCC(COc4cc(OS(=O)(=O)[O-])cc5oc(-c6ccc(OS(=O)(=O)[O-])cc6OS(=O)(=O)[O-])c(OS(=O)(=O)[O-])c(=O)c45)CC3)c12.[Na+].[Na+].[Na+].[Na+].[Na+].[Na+].[Na+].[Na+]` (configuration not stated), the Activity result in data set [9] was “Non-Toxic”. The half-maximal inhibitory concentration (IC50) in data set [4] amounted to 17.9 µM.
The corresponding values for `O=c1c(OS(=O)(=O)[O-])c(-c2ccc(OS(=O)(=O)[O-])c(OS(=O)(=O)[O-])c2)oc2cc(OS(=O)(=O)[O-])cc(OCC3CCC(COc4cc(OS(=O)(=O)[O-])cc5oc(-c6ccc(OS(=O)(=O)[O-])c(OS(=O)(=O)[O-])c6)c(OS(=O)(=O)[O-])c(=O)c45)CC3)c12.[Na+].[Na+].[Na+].[Na+].[Na+].[Na+].[Na+].[Na+]` (configuration not stated) are “Non-Toxic” and 4 µM.
As to `CC(C)CCC[C@@H](C)[C@H]1CC[C@H]2[C@@H]3CC=C4C[C@@H](OCCCCCOc5cc(-c6oc7cc(OS(=O)(=O)[O-])cc(OCCCOc8cc(OS(=O)(=O)[O-])cc9oc(-c%10ccc(OS(=O)(=O)[O-])c(OS(=O)(=O)[O-])c%10)c(OS(=O)(=O)[O-])c(=O)c89)c7c(=O)c6OS(=O)(=O)[O-])ccc5OS(=O)(=O)[O-])CC[C@]4(C)[C@H]3CC[C@]12C.[Na+].[Na+].[Na+].[Na+].[Na+].[Na+].[Na+]`, the result in data set [13], in data set [14], in [3] and in data set [16] was Active. For the same compound, the Activity entry in [15] was “Toxic”; in data set [5] it was “Dose-Dependent Effect”. Also, in data set [4], the IC50 stood at 11.5 µM.
For the compound `O=c1cc(-c2ccc(OS(=O)(=O)[O-])cc2)oc2cc(OS(=O)(=O)[O-])cc(OCC3CCC(COc4cc(OS(=O)(=O)[O-])cc5oc(-c6ccc(OS(=O)(=O)[O-])cc6)cc(=O)c45)CC3)c12.[Na+].[Na+].[Na+].[Na+]` (configuration not stated), in [9], the Activity result is reported as “Non-Toxic”. In addition, the IC50 in [4] amounted to 46 µM.
